Data published in ChEMBL document CHEMBL4177752, “Discovery of Novel Schizocommunin Derivatives as Telomeric G-Quadruplex Ligands That Trigger Telomere Dysfunction and the Deoxyribonucleic Acid (DNA) Damage Response” (J Med Chem, 2018).
Active and inactive are the calls of the source. The calls are words filed in the database; no cut-off is given here.

Columns and labels:
SiHa [1] = test: Cell cycle arrest in human SiHa cells assessed as accumulation at G2/M phase at 1 uM after 12 hrs by propidium iodide staining-based flow cytometric method; format: functional
How it was run: (§1)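 SiHa or U2OS cells (2.0×10^5 per well) were treated with compound or DMSO for 12 h, fixed in ice-cold 70% ethanol overnight, and stained with 50 µg/mL PI plus RNase A for 30 min at room temperature in the dark. 10,000 events were collected by flow cytometry to give the phase distribution.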

[2] = Binding affinity to hairpin duplex DNA (unknown origin) at 40 uM by SPR method
How it was run: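 SPR: biotinylated HTG21 or hairpin DNA (200 nM) was folded in 50 mM Tris-HCl pH 7.4 with 100 mM KCl and captured to about 1,000 RU on an NLC chip against a blank reference cell. Ligand at 0.625–40 µM was injected at 25 µL/min (400 s association, 300 s dissociation) at 25 °C. The chip was regenerated with 1 M KCl and blank sensorgrams were subtracted.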

Quadruplex DNA [3] = test: Stabilization of telomeric G-quadruplex DNA in human SiHa cells assessed as induction of telomere uncapping by measuring formation of anaphase bridge at 1 uM after 48 hrs by DAPI staining-based laser scanning microscopic method; format: cell-based
How it was run: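 SiHa cells were treated with 1 µM compound for 48 h, fixed in 2% formaldehyde/0.2% glutaraldehyde for 15 min, and stained with 2 µg/mL DAPI at 37 °C for 3 h. Confocal imaging followed. Anaphase-bridge frequency is the fraction of cells with bridges; at least 50 anaphase cells per experiment.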

Quadruplex DNA [4] = test: Stabilization of telomeric G-quadruplex DNA in human SiHa cells assessed as decrease in TRF length at 0.5 to 1 uM after 21 days by chemiluminescence detection method; format: cell-based
How it was run: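 SiHa cells were kept 21 days with 0.5 or 1 µM compound or 0.1% DMSO, with medium and compound renewed every 3 days. Genomic DNA was cut with HinfI/RsaI, run on 0.8% agarose, blotted to nylon, baked at 120 °C for 20 min, and TRF length detected by chemiluminescence.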

Quadruplex DNA [5] = test: Stabilization of telomeric G-quadruplex DNA in human SiHa cells assessed as induction of telomere uncapping by measuring formation of micronuclei at 1 uM after 48 hrs by DAPI staining-based laser scanning microscopic method; format: cell-based
Quadruplex DNA [6] = test: Stabilization of F21T telomeric G-quadruplex DNA (unknown origin) at 1 uM in presence of non-fluorescent duplex DNA ds26 by FRET assay; format: nucleic-acid assay
How it was run: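 Competition FRET: 0.2 µM F21T with 1 µM ligand, plus or minus unlabelled duplex ds26 at 3 µM (15-fold) or 10 µM (50-fold), in 10 mM Tris-HCl pH 7.4 with 60 mM KCl. Melting monitored at 470/530 nm over 37–99 °C.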

Quadruplex DNA [7] = test: Stabilization of telomeric G-quadruplex DNA in human U2OS cells assessed as induction of DNA damage response by measuring gamma-H2AX foci formation per nucleus at 2 uM after 24 hrs by DAPI staining-based immunofluorescence method; format: cell-based
How it was run: (§2)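 Cells were treated 24 h with 2 µM compound or 0.1% DMSO, then fixed (4% paraformaldehyde), permeabilized (0.5% Triton X-100) and blocked (5% goat serum). Staining used BG4 (80 ng/µL, 37 °C 3 h) with anti-FLAG, and/or γ-H2AX, TRF2 or POT1 antibodies at 4 °C overnight. Alexa 488/555 secondaries and DAPI followed. Foci or co-localized foci per nucleus were counted by confocal microscopy; mean ± SEM, two-tailed unpaired t test.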

U2OS [8] = test: Cell cycle arrest in human U2OS cells assessed as accumulation at G2/M phase at 1 uM after 12 hrs by propidium iodide staining-based flow cytometric method; format: functional; how it was run: as §1
Quadruplex DNA [9] = test: Stabilization of telomeric G-quadruplex DNA in human SiHa cells assessed as induction of DNA damage response by measuring co-localization of gamma-H2AX and TRF2 foci per nucleus at 2 uM after 24 hrs by DAPI staining-based double immunofluorescence method; format: cell-based; how it was run: as §2
U2OS [10] = test: Antiproliferative activity against human U2OS cells after 48 hrs by MTT assay; format: functional, cell-based
How it was run: (§3)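 Cells seeded at 5.0×10^3 per well and exposed to a range of compound concentrations for 48 h. MTT (2.5 mg/mL solution) was then added for 4 h, formazan was dissolved in DMSO, and OD was read at 570 nm. HL-60 was grown in RPMI-1640 with 10% FBS, the other lines in DMEM with 10% FBS, at 37 °C and 5% CO2. Triplicates; IC50 taken from mean OD versus concentration curves.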

Quadruplex DNA [11] = test: Stabilization of telomeric G-quadruplex DNA in human U2OS cells assessed as induction of DNA damage response by measuring co-localization of gamma-H2AX and TRF2 foci per nucleus at 2 uM after 24 hrs by DAPI staining-based double immunofluorescence method; format: cell-based; how it was run: as §2
SiHa [12] = test: Effect on POT1 expression in human SiHa cells at 1 uM after 48 hrs by Western blot method; format: functional, cell-based
Quadruplex DNA [13] = test: Stabilization of telomeric G-quadruplex DNA in human SiHa cells assessed as reduction of POT1/TRF2 co-localized foci per nucleus at 2 uM after 24 hrs by DAPI staining-based double immunofluorescence method; format: cell-based; how it was run: as §2
Quadruplex DNA [14] = test: Stabilization of F21T telomeric G-quadruplex DNA (unknown origin) assessed as change in melting temperature at 1 uM by FRET assay; format: nucleic-acid assay
How it was run: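 FRET melting: 0.2 µM F21T or F10T (FAM/TAMRA-labelled), with or without 1.0 µM ligand, in 10 mM Tris-HCl pH 7.4 with 60 mM KCl. Excitation 470 nm, emission 530 nm, read every 1 °C from 37–99 °C at 1 °C/min with a 30 s hold. ΔTm = Tm(DNA+ligand) − Tm(DNA).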

Quadruplex DNA [15] = test: Stabilization of telomeric G-quadruplex DNA in human SiHa cells assessed as levels of metaphase chromosome having at least one telomere end loss at 1 uM after 48 hrs by Tamra-OO-[TTAGGG]3 PNA probe and DAPI staining-based FISH assay relative to control; format: cell-based
How it was run: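 Metaphase spreads from SiHa cells treated 48 h with 1 µM compound or 0.1% DMSO were hybridized with a telomeric PNA probe and counterstained with DAPI. The share of chromosomes with at least one telomere-free end was scored; mean ± SEM, two-tailed unpaired t test.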

SiHa [16] = test: Antiproliferative activity against human SiHa cells after 48 hrs by MTT assay; format: functional, cell-based; how it was run: as §3
SiHa [17] = test: Antiproliferative activity against human SiHa cells after 90 hrs by RTCA method; format: functional, cell-based
How it was run: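 SiHa proliferation was followed by real-time cellular analysis during 90 h of compound treatment at several concentrations.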

A549 = test: Antiproliferative activity against human A549 cells after 48 hrs by MTT assay; format: functional, cell-based; details: A549, 48 h; how it was run: as §3
Quadruplex DNA [18] = test: Stabilization of telomeric G-quadruplex DNA in human SiHa cells assessed as increase in phosphorylated CHK1 expression after 48 hrs by Western blot method; format: cell-based
How it was run: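 SiHa cells were treated with compound for 48 h and lysed in RIPA buffer. 20 µg protein was run on 10% SDS-PAGE and transferred to PVDF. Blots were blocked in 3% BSA, probed with primary antibodies (1:1,000, 4 °C 16 h) for p-ATR, p-CHK1 and p-P53, then secondaries (1:2,000, 2 h at room temperature).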

CN(C)CCCNc1cc2nc(/C=C3\C(=O)Nc4cc(N5CCN(C)CC5)ccc43)[nH]c(=O)c2cc1F
Activity (SiHa [1]): Active
Activity [2]: inactive
Activity (Quadruplex DNA [3]): Active
Activity (Quadruplex DNA [4]): Active
Activity (Quadruplex DNA [5]): Active
Activity (Quadruplex DNA [6]): Active
Activity (Quadruplex DNA [7]): Active
Activity (U2OS [8]): Active
Activity (Quadruplex DNA [9]): Active
IC50 (U2OS [10]): 3.2 µM
Activity (Quadruplex DNA [11]): Active
Activity (SiHa [12]): inactive
Activity (Quadruplex DNA [13]): Active
ΔTm (Quadruplex DNA [14]): 23.5 °C
Activity (Quadruplex DNA [15]): 31%
IC50 (SiHa [16]): 2.8 µM
Activity (SiHa [17]): Dose-dependent effect
IC50 (A549): 9.1 µM
Activity (Quadruplex DNA [18]): Dose-dependent effect
